Laboratory results from ChEMBL document CHEMBL1142709, “Discovery and evaluation of 2-anilino-5-aryloxazoles as a novel class of VEGFR2 kinase inhibitors” (J Med Chem, 2005).
Each block holds one molecule with its values, some of them ahead of it.

Assays:
[1] = Inhibition of basic FGF-induced proliferation of human umbilical vein endothelial cells; assay type: functional, cell-based; conditions: Endothelial cell
[2] = Peak plasma concentration in mice following oral administration of an aqueous solution of the bis-mesylate salt of the compound; assay type: ADME, organism-based; design: route oral; conditions: mouse
How it was run: (§1)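 Male CD mice (n = 2) given the bis-mesylate salt as an aqueous solution at 100 mg/kg by oral gavage, dose volume 10 mL/kg. Plasma taken from blood kept on wet ice, stored at -20 °C, protein-precipitated with four volumes of acetonitrile and analysed by HPLC/MS.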

HT-29 = test: In vitro inhibition of human colon tumor HT-29 cell proliferation; assay type: functional, cell-based
[3] = Time at which peak plasma concentration is attained in mice following oral administration of an aqueous solution of the bis-mesylate salt of the compound; assay type: ADME, organism-based; conditions: mouse; how it was run: as §1
[4] = Area under concentration time curve in mice following oral administration of an aqueous solution of the bis-mesylate salt of the compound; assay type: ADME; conditions: mouse, in vivo; how it was run: as §1
[5] = Half life in rats dosed at […] iv in 10% HP-alpha-cyclodextrin in 0.05 M acetic acid and 10 mg/kg po in 0.5% HPMCw/0.1% Tween 80 (n=3); assay type: ADME, organism-based; conditions: rat, in vivo
[6] = Bioavailability of compound was determined in dogs dosed at 1 mg/kg iv in 40% […] and 1 mg/kg po in 0.5% HPMC w/0.1%Tween 80 (n=2); assay type: ADME, organism-based, Canis lupus familiaris; conditions: dog, in vivo
How it was run: (§2)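 Male beagle dogs (n = 2). IV 1 mg/kg in 40% SBE-β-cyclodextrin and oral gavage 1 mg/kg in 0.5% HPMC/0.1% Tween 80, dose volume 0.5 mL/kg. Plasma precipitated with four volumes of acetonitrile and analysed by HPLC/MS. Parameters are averages of two dogs.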

[7] = Distribution at steady state was determined in rats dosed at […] iv in 10% HP-alpha-cyclodextrin in 0.05 M acetic acid and 10 mg/kg po in 0.5% HPMCw/0.1% Tween 80 (n=3); assay type: ADME, organism-based; conditions: rat, in vivo, read-out: Vdss
[8] = Half life in dogs dosed at 1 mg/kg iv in 40% […] and 1 mg/kg po in 0.5% HPMC w/0.1%Tween 80 (n=2); assay type: ADME, organism-based, Canis lupus familiaris; conditions: dog, in vivo; how it was run: as §2
[9] = Bioavailability of compound was determined in rats dosed at […] iv in 10% HP-alpha-cyclodextrin in 0.05 M acetic acid and 10 mg/kg po in 0.5% HPMCw/0.1% Tween 80 (n=3); assay type: ADME, organism-based; conditions: rat, in vivo
[10] = Distribution at steady state was determined in dogs dosed at […] and 1 mg/kg po in 0.5% HPMC w/0.1%Tween 80 (n=2); assay type: ADME, organism-based, Canis lupus familiaris; conditions: dog, in vivo, iv, read-out: Vdss

SMILES: Clc1ccc(Nc2nnc(Cc3ccncc3)c3ccccc23)cc1 [VATALANIB]
IC50 [1]: 25 µM

Cmax [2]: 35 µM | IC50 (HT-29): 4.5 µM | Tmax [3]: 4 h | AUC [4]: 102 µg·h/mL
SMILES: CCS(=O)(=O)c1ccc(OC)c(Nc2ncc(-c3cccc(-c4ccccn4)c3)o2)c1
IC50 [1]: 5.8 µM

half-life [5]: 1.6 h | bioavailability [6]: 7% | Vd [7]: 1.03 L/kg | half-life [8]: 3.5 h | bioavailability [9]: 11% | Vd [10]: 3.74 L/kg
SMILES: CCS(=O)(=O)c1ccc(OC)c(Nc2ncc(-c3cccc(-c4ccccn4)c3)o2)c1.CS(=O)(=O)O

SMILES: c1ccc(Nc2ncc(-c3ccccc3)o2)cc1 [GW549390X]
IC50 [1]: 24 µM

SMILES: COc1cc2/c(=N/c3ccc(Br)cc3F)nc[nH]c2cc1OCC1CCN(C)CC1 [VANDETANIB]
IC50 [1]: 1.2 µM

SMILES: CCS(=O)(=O)c1ccc(OC)c(Nc2ncc(-c3cccc(-c4ccccc4Cl)c3)o2)c1
IC50 [1]: 1.1 µM
